Assay results published in PMC9168489 (Proceedings of the National Academy of Sciences of the …, 2022).
Values belong to the molecule of their own block, whether it stands above or below them. Where no end group is shown, it is not given here.

Legend:
[1] = biological target: HTRA1 (human) (UniProt Q92743); assay: ITC
[2] = system: HTRA1 Asn311Ala; assay: Tau digest with loop L3 mutant Asn311Ala; assay type: biochemical, human; details: 50 µM peptide
In short: (§1)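 HTRA1 loop L3 point mutants were assayed by tau digestion, with or without 50 µM test peptides derived from the CAPN2 C terminus, to measure mutant activity.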

[3] = system: HTRA3; assay: Tau digest with HTRA3; assay type: biochemical, human; details: 0.5 µM HTRA3, 5 µM tau, 50 µM peptide, 50 mM Tris pH 8.0, 37 °C
[4] = system: HTRA2; assay: Tau digest with HTRA2; assay type: biochemical, human; details: 0.5 µM HTRA2, 5 µM tau, 50 µM peptide, 50 mM Tris pH 8.0, 37 °C
[5] = system: HTRA1 Lys305Ala; assay: Tau digest with loop L3 mutant Lys305Ala; assay type: biochemical, human; details: 50 µM peptide
In short: as §1

[6] = system: HTRA1ΔPDZ; assay: Soluble tau digest with HTRA1ΔPDZ; assay type: biochemical, human; details: 50 µM peptide, 0.5 µM protease, 5 µM tau, 50 mM Tris pH 8.0, 37 °C; SDS-PAGE
In short: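 Soluble tau (5 µM) digested by 0.5 µM protease (HTRA1ΔPDZ run alongside full-length HTRA1) in 50 mM Tris pH 8.0 at 37 °C. Peptides derived from the CAPN2 C terminus were added at 50 µM, with a no-peptide control. Samples were taken at several time points and tau cleavage was followed by SDS-PAGE.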

[7] = system: tau fibrils; assay: Proteolysis of tau fibrils; assay type: biochemical; details: 2.5 µM tau fibrils, 2.5 µM HTRA1/HTRA1-CAPN2, 37 °C, 50 mM Tris HCl pH 8
[8] = system: HTRA1; assay: Soluble tau digest with HTRA1; assay type: biochemical, human; details: SDS-PAGE; for activation of HTRA1 by CAPN2: 0.5 µM HTRA1, 5 µM tau, 50 mM Tris pH 8.0, 37 °C, CAPN2 titration
[9] = system: tau fibrils; assay: Sedimentation assay of tau fibrils; assay type: biochemical; details: no Ca^2+, ultracentrifugation
In short: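 Tau fibrils were incubated with HTRA1SA alone, the HTRA1SA–CAPN2 complex, CAPN2 alone, or no protein, then ultracentrifuged. Total sample taken before centrifugation, pellet and supernatant fractions were resolved by SDS-PAGE and stained with Coomassie.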

[10] = system: tau fibrils; details: in the presence of Ca^2+; cited from earlier work
[11] = system: HTRA1 (HEK293 cells); assay: Coimmunoprecipitation of HTRA1 with CAPN2; assay type: cell-based, human; details: HEK293 lysates; Strep or Myc beads; n = 3
[12] = system: tau; assay: Soluble tau digest with CAPN2 alone; assay type: biochemical; details: buffers without Ca^2+
In short: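 5 µM soluble tau was incubated with 0.5 µM CAPN2 in 50 mM Tris HCl, pH 8, at 37 °C. Aliquots were withdrawn at set time points and analysed by SDS-PAGE.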

[13] = biological target: HTRA1; assay: ITC of HTRA1SA and CAPN2CA; assay type: binding, human; details: 500 µM HTRA1SA in syringe titrated to 10 µM CAPN2CA, 50 mM bicine, 150 mM NaCl pH 9.0, 37 °C

Kd [1]: 4 µM
Molecule: CFD peptide, carboxyl terminus of complement factor D

Molecule: LISWLSFSDL
activation of HTRA1 Asn311Ala [2]: still allowed activation
effect on HTRA3 activity [3]: activated HTRA3 strongly
effect on HTRA2 activity [4]: HTRA2 weakly
activation of HTRA1 Lys305Ala [5]: still allowed activation

Molecule: LISWLSDSEL
activation of HTRA1ΔPDZ by peptides [6]: activated wild-type but not HTRA1ΔPDZ

Molecule: HTRA1–CAPN2 complexes: hetero-oligomeric complex consisting of the cysteine protease calpain 2 (CAPN2) and HTRA1
proteolysis of tau fibrils [7]: a slight decrease of HTRA1 activity
degradation of soluble tau ([8]; 5 µM tau, 0.5 µM HTRA1, 0.5 µM CAPN2, 37 °C, 50 mM Tris HCl pH 8): degradation of soluble tau was improved

Molecule: LISWLCFSVL
activation of HTRA1ΔPDZ by peptides [6]: not activated

Kd [13]: 4 µM
B1: CAPN2: CAPN2 heterodimer consists of a cysteine protease and a regulatory subunit (protein, UniProt P17655 20-700; P04632 1-268, looked up)
Calpain-2 catalytic subunit: SHDRAIKYLNQDYEALRNECLEAGTLFQDPSFPAIPSALGFKELGPYSSKTRGIEWKRPTEICADPQFIIGGATRTDICQGALGDCWLLAAIASLTLNEEILARVVPLNQSFQENYAGIFHFQFWQYGEWVEVVVDDRLPTKDGELLFVHSAEGSEFWSALLEKAYAKINGCYEALSGGATTEGFEDFTGGIAEWYELKKPPPNLFKIIQKALQKGSLLGCSIDITSAADSEAITFQKLVKGHAYSVTGAEEVESNGSLQKLIRIRNPWGEVEWTGRWNDNCPSWNTIDPEERERLTRRHEDGEFWMSFSDFLRHYSRLEICNLTPDTLTSDTYKKWKLTKMDGNWRRGSTAGGCRNYPNTFWMNPQYLIKLEEEDEDEEDGESGCTFLVGLIQKHRRRQRKMGEDMHTIGFGIYEVPEELSGQTNIHLSKNFFLTNRARERSDTFINLREVLNRFKLPPGEYILVPSTFEPNKDGDFCIRVFSEKKADYQAVDDEIEANLEEFDISEDDIDDGFRRLFAQLAGEDAEISAFELQTILRRVLAKRQDIKSDGFSIETCKIMVDMLDSDGSGKLGLKEFYILWTKIQKYQKIYREIDVDRSGTMNSYEMRKALEEAGFKMPCQLHQVIVARFADDQLIIDFDNFVRCLVRLETLFKIFKQLDPENTGTIELDLISWLCFSVL
Calpain small subunit 1: MFLVNSFLKGGGGGGGGGGGLGGGLGNVLGGLISGAGGGGGGGGGGGGGGGGGGGGTAMRILGGVISAISEAAAQYNPEPPPPRTHYSNIEANESEEVRQFRRLFAQLAGDDMEVSATELMNILNKVVTRHPDLKTDGFGIDTCRSMVAVMDSDTTGKLGFEEFKYLWNNIKRWQAIYKQFDTDRSGTICSSELPGAFEAAGFHLNEHLYNMIIRRYSDESGNMDFDNFISCLVRLDAMFRAFKSLDKDGTGQIQVNIQEWLQLTMYS
tau fibril dissociation (solubilization) ([9]; equimolar amounts, SDS-PAGE and Coomassie): Partial fibril dissociation
co-sedimentation with tau fibrils [9]: co-sedimentation of CAPN2 and fibrils
proteolysis of tau fibrils by CAPN2 [10]: proteolyzes fibrils
coimmunoprecipitation with HTRA1 [11]: complex formation was supported by coimmunoprecipitations
digestion of tau by CAPN2 [12]: does not digest tau
activation of HTRA1 by CAPN2 [8]: improved activation of HTRA1 by CAPN2 compared to the isolated C-terminal decapeptide

B2: CAPN2CA (protein)
chain 1: SHDRAIKYLNQDYEALRNECLEAGTLFQDPSFPAIPSALGFKELGPYSSKTRGIEWKRPTEICADPQFIIGGATRTDICQGALGDAWLLAAIASLTLNEEILARVVPLNQSFQENYAGIFHFQFWQYGEWVEVVVDDRLPTKDGELLFVHSAEGSEFWSALLEKAYAKINGCYEALSGGATTEGFEDFTGGIAEWYELKKPPPNLFKIIQKALQKGSLLGCSIDITSAADSEAITFQKLVKGHAYSVTGAEEVESNGSLQKLIRIRNPWGEVEWTGRWNDNCPSWNTIDPEERERLTRRHEDGEFWMSFSDFLRHYSRLEICNLTPDTLTSDTYKKWKLTKMDGNWRRGSTAGGCRNYPNTFWMNPQYLIKLEEEDEDEEDGESGCTFLVGLIQKHRRRQRKMGEDMHTIGFGIYEVPEELSGQTNIHLSKNFFLTNRARERSDTFINLREVLNRFKLPPGEYILVPSTFEPNKDGDFCIRVFSEKKADYQAVDDEIEANLEEFDISEDDIDDGFRRLFAQLAGEDAEISAFELQTILRRVLAKRQDIKSDGFSIETCKIMVDMLDSDGSGKLGLKEFYILWTKIQKYQKIYREIDVDRSGTMNSYEMRKALEEAGFKMPCQLHQVIVARFADDQLIIDFDNFVRCLVRLETLFKIFKQLDPENTGTIELDLISWLCFSVL
chain 2: MFLVNSFLKGGGGGGGGGGGLGGGLGNVLGGLISGAGGGGGGGGGGGGGGGGGGGGTAMRILGGVISAISEAAAQYNPEPPPPRTHYSNIEANESEEVRQFRRLFAQLAGDDMEVSATELMNILNKVVTRHPDLKTDGFGIDTCRSMVAVMDSDTTGKLGFEEFKYLWNNIKRWQAIYKQFDTDRSGTICSSELPGAFEAAGFHLNEHLYNMIIRRYSDESGNMDFDNFISCLVRLDAMFRAFKSLDKDGTGQIQVNIQEWLQLTMYS
activation of HTRA1 by CAPN2 [8]: dose-dependent activation of HTRA1

Kd [1]: 40 µM
B3: CCNH peptide, carboxyl terminus of cyclin H (peptide)
peptide: EWTDDDLVESL
modifications: not fully specified
